# Assay results reported in ChEMBL document CHEMBL1131436, “Repaglinide and related hypoglycemic benzoic acid derivatives” (1998).
# Where “and” joins values, the source holds several entries; their conditions need not be identical. Equal values may be shown once.
# Legend:
# [1] = test system: Rattus norvegicus; experiment: Maximum % decrease of blood glucose (deltaBG) was observed within 2 hour after administration orally at 0.5 mg/kg dose to fasted adult female rats versus a control group; type: functional; details: route oral
# Outline: (§1)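 Female Wistar rats (Chbb THOM, SPF, 200-220 g), fasted 24 h, dosed orally by gavage as suspension in 1.5% Tylose methylcellulose (10 mL/kg). Whole blood from retrobulbar plexus under light halothane, deproteinized with 0.33 M HClO4; glucose by hexokinase/G6PDH, hourly up to 4 h. % decrease vs control group (N = 7), Student's t-test, P ≤ 0.05.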
# [2] = test system: Rattus norvegicus; experiment: Maximum % decrease of blood glucose (deltaBG) was observed within 2 hour after administration orally at 0.1 mg/kg dose to fasted adult female rats versus a control group; type: functional; details: route oral; outline: as §1
# [3] = test system: Rattus norvegicus; experiment: Maximum % decrease of blood glucose (deltaBG) was observed within 4 hour after administration orally at 0.5 mg/kg dose to fasted adult female rats versus a control group; type: functional; details: route oral; outline: as §1
# [4] = test system: Rattus norvegicus; experiment: Maximum % decrease of blood glucose (deltaBG) was observed within 1 hr after administration orally at 0.5 mg/kg dose to fasted adult female rats versus a control group; type: functional; details: route oral; outline: as §1
# [5] = test system: Rattus norvegicus; experiment: Maximum % decrease of blood glucose (deltaBG) was observed within 3 hour after administration orally at 0.1 mg/kg dose to fasted adult female rats versus a control group; type: functional; details: route oral; outline: as §1
# [6] = test system: Rattus norvegicus; experiment: Maximum % decrease of blood glucose (deltaBG) was observed within 1 hour after administration orally at 0.1 mg/kg dose to fasted adult female rats versus a control group; type: functional; details: route oral; outline: as §1
# [7] = test system: Rattus norvegicus; experiment: Maximum % decrease of blood glucose (deltaBG) was observed within 3 hour after administration orally at 0.5 mg/kg dose to fasted adult female rats versus a control group; type: functional; details: route oral; outline: as §1
# [8] = test system: Rattus norvegicus; experiment: Maximum % decrease of blood glucose (deltaBG) was observed within 4 hour after administration orally at 0.1 mg/kg dose to fasted adult female rats versus a control group; type: functional; details: route oral; outline: as §1
# [9] = test system: Rattus norvegicus; experiment: Half-maximal effective dose was measured on rat blood glucose after administrating at 4 hr; type: functional; details: Rattus norvegicus, Blood, 4 h; read-out: ED50
# Outline: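 Adult fasted female Wistar rats (Chbb THOM, SPF, 200-220 g), food withdrawn 24 h; oral gavage of suspension in 1.5% Tylose (methylcellulose), 10 mL/kg. Retrobulbar blood under light halothane; glucose by hexokinase/G6PDH after HClO4 deproteinization, hourly to 4 h. ED50 from fit of glucose vs dose, y = b + [a × k/(k + x^nH)], Hill coefficient nH.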
# [10] = test system: Rattus norvegicus; experiment: Maximum % decrease of blood glucose (deltaBG) was observed within 4 hour after administration orally at 5 mg/kg dose to fasted adult female rats versus a control group; NS =' not significant'; type: functional, organism-based; parameters: dose 5 mg/kg; outline: as §1
# [11] = test system: Rattus norvegicus; experiment: Maximum % decrease of blood glucose (deltaBG) was observed within 4 hour after administration orally at 0.25 mg/kg dose to fasted adult female rats versus a control group; type: functional; details: route oral
# Outline: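 Adult female Wistar rats (Chbb THOM, SPF; 200-220 g) fasted 24 h, N=7 per group. Compound suspended in 1.5% methylcellulose (Tylose) and dosed by oral gavage at 10 mL/kg. Retrobulbar blood was drawn under light halothane hourly for up to 4 h. Glucose was read by hexokinase/G6PDH after HClO4 deproteinisation. Value is the maximum % fall versus vehicle controls; Student's t-test, P ≤ 0.05.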
# [12] = test system: Rattus norvegicus; experiment: Maximum % decrease of blood glucose (deltaBG) was observed within 4 hour after administration orally at 1 mg/kg dose to fasted adult female rats versus a control group; type: functional; details: route oral, 1 mg/kg; outline: as §1
# [13] = test system: Rattus norvegicus; experiment: Maximum % decrease of blood glucose (deltaBG) was observed within 4 hour after administration orally at 50 mg/kg dose to fasted adult female rats versus a control group; type: functional; details: route oral; outline: as §1
# [14] = test system: Rattus norvegicus; experiment: Maximum % decrease of blood glucose (deltaBG) was observed within 4 hour after administration orally at 0.01 mg/kg dose to fasted adult female rats versus a control group; NS =' not significant'; type: functional, organism-based; parameters: dose 0.01 mg/kg; outline: as §1
# [15] = test system: Rattus norvegicus; experiment: Maximum % decrease of blood glucose (deltaBG) was observed within 4 hour after administration orally at 50 mg/kg dose to fasted adult female rats versus a control group; NS =' not significant'; type: functional, organism-based; parameters: dose 50 mg/kg; outline: as §1
# [16] = test system: Rattus norvegicus; experiment: Maximum % decrease of blood glucose (deltaBG) was observed within 4 hour after administration orally at 100 mg/kg dose to fasted adult female rats versus a control group; type: functional; details: route oral; outline: as §1
# [17] = test system: Rattus norvegicus; experiment: Maximum % decrease of blood glucose (deltaBG) was observed within 4 hour after administration orally at 100 mg/kg dose to fasted adult female rats versus a control group; NS =' not significant'; type: functional, organism-based; parameters: dose 100 mg/kg; outline: as §1
# [18] = test system: Rattus norvegicus; experiment: Maximum % decrease of blood glucose (deltaBG) was observed within 4 hour after administration orally at 0.4 mg/kg dose to fasted adult female rats versus a control group; type: functional; details: route oral; outline: as §1
# [19] = test system: Rattus norvegicus; experiment: Maximum % decrease of blood glucose (deltaBG) was observed within 4 hour after administration orally at 0.6 mg/kg dose to fasted adult female rats versus a control group; type: functional; details: route oral; outline: as §1
structure (smiles),measurement,setting,value
CCCC(NC(=O)Cc1ccc(C(=O)O)cc1)c1ccccc1N1CCCCC1 (stereo not drawn),Delta BG,[1],-34%
same,Delta BG,[2],-17%
same,Delta BG,[3],-18%
same,Delta BG,[4],-42%
same,Delta BG,[5],-16%
same,Delta BG,[6],-27%
same,Delta BG,[7],-23%
same,Delta BG,[8]; 0.1 mg/kg,-27% and -9%
same,ED50,[9],0.07 mg/kg
CC(NC(=O)Cc1ccc(C(=O)O)cc1)c1cc(Cl)ccc1N1CCCCCC1 (stereo not drawn),Delta BG,[10],Not significant
O=C(O)c1ccc(CCNC(=O)c2cc(Cl)ccc2N2CCCCCCCC2)cc1,Delta BG,[11],-13% and -18%
same,Delta BG,[12],-40% and -39%
same,Delta BG,[3],-33%
same,ED50,[9],0.38 mg/kg
CCCC(NC(=O)Cc1ccccc1)c1ccccc1N1CCCCC1 (stereo not drawn),Delta BG,[13],-10%
CCOc1cc(CC(=O)NC(CC)c2ccccc2N2CCCCC2)ccc1C(=O)O (stereo not drawn),Delta BG,[14],Not significant
same,Delta BG,[8],-42%
CC(NC(=O)Cc1ccc(-c2nn[nH]n2)cc1)c1ccccc1N1CCCCC1 (stereo not drawn),Delta BG,[15],Not significant
O=C(O)c1ccc(CCNC(=O)c2cccc(Cl)c2)cc1,Delta BG,[16],-23%
O=C(NCCc1ccccc1)c1cc(Cl)ccc1N1CCCCCCCC1,Delta BG,[17],Not significant
O=C(Cc1ccc(C(=O)O)cc1)NC(c1ccccc1)c1ccccc1N1CCCCC1 (stereo not drawn),Delta BG,[18],-23%
same,Delta BG,[19],-36%
same,ED50,[9],0.38 mg/kg
